Source: ChEMBL document CHEMBL1955761, “Privileged scaffolds or promiscuous binders: a comparative study on rhodanines and related heterocycles in medicinal chemistry” (J Med Chem, 2012)
Activity calls are given as the source filed them.

What was measured:
[1] = system: Escherichia coli; assay: Inhibition of Escherichia coli MetAP at 10 uM after 15 mins by fluorescence analysis
[2] = molecular target: Prothrombin (Bos taurus) (UniProt P00735); assay: Inhibition of bovine plasma thrombin using Boc-Val-Pro-Arg-AMC as substrate at 25 uM preincubated for 15 mins measured after 10 mins by fluorimetric assay
Method in brief: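 Purchased bovine plasma thrombin at 10 nM final, preincubated 15 min with 25 μM inhibitor; reaction started with 50 μM substrate. Buffer 50 mM Tris-HCl pH 7.5, 150 mM NaCl, 0.05% Tween 20. Triplicate, averaged.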

[3] = system: Escherichia coli; assay: Inhibition of Escherichia coli MurA using PEP as substrate assessed as inorganic phosphate release at 25 uM preincubated for 10 mins measured after 60 mins […]
[4] = system: Dengue virus; assay: Inhibition of Dengue virus NS2B-NS3 protease using Abz-NleKRRS-3-(NO2)Y as substrate at 50 uM preincubated for 15 mins measured every sec for 15 mins by fluorimetric analysis

Row | Structure (SMILES) | inhibition [1] | inhibition [2] | inhibition [3] | inhibition [4]
1 | C/C(=C1/NC(=S)NC1=O)c1ccccc1 | 14% | 21% | 24% | inactive
2 | O=C1NC(=O)/C(=C/c2sccc2Br)N1 | inactive | 16% | inactive | 13%
3 | CC(=O)N1C(=S)NC(=O)[C@@H]1Cc1c[nH]c2ccccc12 | inactive | inactive | inactive | inactive
4 | O=C1NC(=S)N/C1=C\c1cc2ccccc2[nH]1 | inactive | 23% | 15% | 44%
5 | O=C1CNC(=O)N1 | inactive | inactive | inactive | inactive
6 | O=C1NC(=O)C(Cc2ccccc2)S1 (stereo not drawn) | inactive | inactive | inactive | inactive
7 | O=C1NC(=S)NC1Cc1cccs1 (stereo not drawn) | inactive | inactive | inactive | inactive
8 | CN(C)c1ccc(/C=C2\SC(=S)NC2=O)cc1 | inactive | 21% | 15% | 36%
9 | O=C1NC(=S)N/C1=C\c1cnc[nH]1 | 83% | 30% | 57% | 29%
10 | O=C1NC(=S)N[C@H]1Cc1ccccc1 | 12% | inactive | 17% | inactive
11 | O=C1NC(=O)/C(=C/c2c(F)c(F)c(F)c(F)c2F)N1 | inactive | 18% | 18% | 14%
12 | O=C1NC(=S)N/C1=C\C=C\c1ccco1 | 23% | 38% | 69% | 37%
13 | O=C1CSC(=S)N1 | inactive | inactive | inactive | 14%
14 | COc1ccc(/C=C/C=C2\SC(=S)NC2=O)cc1 | 12% | 20% | 62% | 51%
15 | C/C(=C1/SC(=S)NC1=O)c1ccc2ccccc2c1 | inactive | 23% | inactive | 42%
16 | O=C1NC(=S)S/C1=C\c1ccccn1 | – | inactive | – | –
17 | COc1ccc(/C=C2\SC(=S)NC2=O)cc1OC | inactive | 29% | inactive | 50%
18 | O=C1NC(=S)N/C1=C\c1ccco1 | inactive | 14% | 22% | 46%
19 | C/C(=C1/NC(=S)NC1=O)c1ccc(F)cc1 | 18% | 23% | 29% | inactive
20 | O=C1NC(=S)N/C1=C\c1cccs1 | inactive | 16% | inactive | 48%
21 | O=C1NC(=S)S/C1=C\c1ccc(Cl)s1 | inactive | 27% | 13% | 54%
22 | O=C1NC(=S)S/C1=C\c1cnc[nH]1 | 18% | 31% | 18% | 53%
23 | O=C1NC(=O)[C@@H](Cc2ccccc2)N1 | inactive | inactive | inactive | inactive
24 | C/C(=C1/SC(=S)NC1=O)c1ccccc1 | inactive | 19% | 33% | 23%
25 | O=C1NC(=S)S/C1=C\c1cccs1 | inactive | 18% | inactive | 44%
26 | Cc1ccc(/C=C2\SC(=S)NC2=O)cc1 | – | 23% | – | –
